The source made the active and inactive calls. The rule behind the calls is not given here.

Results on 18 compounds are retold here after ChEMBL document CHEMBL1123359, “3,4-Dihydro-2-phenyl-2H-pyrano[2,3-b]pyridines with potent antirhinovirus activity” (1986).

Assay [1] has as its system HeLa. The assay is described as follows: Concentration required to reduce Rhino virus type 1A induced plaque formation in HeLa cell culture to 50% of control; The highest concentration tested failed to provide 50% protection. Format: functional. The note with it: Homo sapiens, read-out: ID50 (the source's name). Summed up:
(§1)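 HeLa monolayers were grown at 36 °C in Eagle's MEM with Earle's salts, 1% antibiotic and 7-10% heat-inactivated fetal calf serum, with serum cut to 1-2% for maintenance. Plaque reduction cultures were incubated 48-72 h at 33 °C. RV-1A was propagated in HeLa; RV-9 was ATCC VR489. Plaque counts as % of compound-free control were plotted against log concentration, and the 50% point was found by linear regression.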

Another assay has as its system Human rhinovirus 1A. The assay is described as follows: Concentration required to reduce Rhino virus type 1A induced plaque formation in HeLa cell culture to 50% of control. Format: functional. Conditions: read-out: ID50 (the source's name). Summed up: (§2)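 HeLa monolayers were grown at 36 °C in Eagle's MEM with Earle's salts, 1% antibiotic and 7-10% heat-inactivated fetal calf serum, with serum cut to 1-2% for maintenance. Plaque reduction cultures were incubated 48-72 h at 33 °C. RV-1A was propagated in HeLa; RV-9 was ATCC VR489.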

The subject of assay [2] is Human rhinovirus sp. The assay is described as follows: Concentration required to reduce Rhino virus type 64 induced plaque formation in HeLa cell culture to 50% of control. The note with it: read-out: ID50 (the source's name). Format: functional. Summed up:
as §2

The subject of assay [3] is HeLa. The assay is described as follows: The cell growth inhibition ( CGI) concentration denotes the lowest concentration at which the effect on HeLa cell colony formation became apparent. The class given is functional, Homo sapiens. Summed up: (§3)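 The assay scored effects of compound on the growth and morphology of HeLa cell colonies. HeLa stocks were kept in Eagle's MEM with Earle's salts, 1% antibiotic and 7-10% heat-inactivated fetal calf serum at 36 °C. The value is the lowest concentration at which a colony effect became apparent.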

The test system of assay [4] is Human rhinovirus sp. The assay is described as follows: Concentration required to reduce Rhino virus type 9 induced plaque formation in HeLa cell culture to 50% of control. The class given is functional. The note with it: read-out: ID50 (the source's name). Summed up: as §2
A short description of assay [5]: Activity against mengovirus.; No activity. Format: functional.
A short description of assay [6]: Activity against polio type 2; No activity. The class given is functional.
Assay [7] relates to HeLa. The assay is described as follows: Lowest concentration at which the effect on HeLa cell colony formation became apparent. Format: functional, Homo sapiens. Summed up:
as §3

The test system of assay [8] is HeLa. The assay is described as follows: Concentration required to reduce Rhino virus type 9 induced plaque formation in HeLa cell culture to 50% of control; The highest concentration tested failed to provide 50% protection. The class given is functional. The note with it: Homo sapiens, read-out: ID50 (the source's name). Summed up:
as §1

For assay [9], the system named is HeLa. The assay is described as follows: Concentration required to reduce Rhino virus type 64 induced plaque formation in HeLa cell culture to 50% of control; The highest concentration tested failed to provide 50% protection. Format: functional. The note with it: Homo sapiens, read-out: ID50 (the source's name).

As to `CS(=O)(=O)c1cnc2c(c1)CCC(c1ccccc1)O2` (stereo unspecified), the IC50 in the assay on HeLa [1] was greater than 17 µM.

For `CSc1cnc2c(c1)CCC(c1ccc(Cl)c(Cl)c1)O2` (stereo unspecified), the figures for the IC50 with Human rhinovirus 1A, in the assay on Human rhinovirus sp. [2] and with Human rhinovirus sp. [4] were 0.12 µM, 0.03 µM and 0.15 µM, respectively. Moreover, the CGI with HeLa [3] was 15 µM.

Regarding `Clc1ccc(C2CCc3cc(Br)cnc3O2)cc1Cl` (stereo unspecified), the outcome in [5] and in assay [6] was inactive. Also, the IC50 worked out at 0.03 µM with Human rhinovirus 1A, 0.06 µM in the assay with Human rhinovirus sp. [2] and 0.22 µM with Human rhinovirus sp. [4]. The CGI in the assay on HeLa [7] was found to be 28 µM.

Turning to `C[S+]([O-])c1cnc2c(c1)CCC(c1ccc(Cl)c(Cl)c1)O2` (stereo unspecified), the IC50 came to 0.26 µM with Human rhinovirus 1A, 0.009 µM in the assay with Human rhinovirus sp. [2] and 0.03 µM in the assay on Human rhinovirus sp. [4].

As to `Brc1cnc2c(c1)C=CC(c1ccccc1)O2` (stereo unspecified), the IC50 was 1.49 µM with Human rhinovirus 1A, greater than 3.47 µM with HeLa [8] and greater than 3.47 µM with HeLa [9].

For the compound `Clc1ccc(C2C=Cc3cc(Cl)cnc3O2)cc1` (stereo unspecified), the IC50 was determined as 0.18 µM with Human rhinovirus 1A, 0.47 µM in the assay with Human rhinovirus sp. [2] and 2.3 µM in the assay on Human rhinovirus sp. [4]. Further, the CGI with HeLa [3] was determined as 9 µM.

Consider `Clc1ccc(C2CCc3cccnc3O2)cc1Cl` (stereo unspecified), for which the values for the IC50 in the assay on Human rhinovirus 1A, with Human rhinovirus sp. [2] and in the assay with Human rhinovirus sp. [4] were 0.07 µM, 0.64 µM and 2.18 µM, respectively.

Consider `CS(=O)(=O)c1cnc2c(c1)CCC(c1ccc(Cl)c(Cl)c1)O2` (stereo unspecified), for which the IC50 in the assay with Human rhinovirus 1A was found to be 0.47 µM; with Human rhinovirus sp. [2], 0.01 µM; with Human rhinovirus sp. [4], 0.14 µM. Moreover, the CGI with HeLa [7] was found to be 56 µM.

With `Cc1ccc(C2CCc3cc(Br)cnc3O2)cc1` (stereo unspecified), the results for the IC50 in the assay with Human rhinovirus 1A, in the assay with Human rhinovirus sp. [2] and with Human rhinovirus sp. [4] were 0.07 µM, 0.23 µM and 0.39 µM, respectively.

With `Clc1ccc(C2=CCc3cc(Br)cnc3O2)cc1Cl`, the IC50 with HeLa [8] was greater than 14 µM; in the assay with Human rhinovirus sp. [2], 12.9 µM; in the assay on Human rhinovirus sp. [4], 0.59 µM.

For `Clc1ccc(C2CCc3cc(Cl)cnc3O2)cc1` (stereo unspecified), the values for the IC50 in the assay on Human rhinovirus 1A, in the assay on Human rhinovirus sp. [2] and with Human rhinovirus sp. [4] were 0.7 µM, 0.11 µM and 0.64 µM, respectively. Besides, the CGI with HeLa [7] stood at 35 µM.

For `CS(=O)(=O)c1cnc2c(c1)CCC(c1ccc(Cl)cc1)O2` (stereo unspecified), the IC50 with Human rhinovirus 1A amounted to 1.42 µM; with Human rhinovirus sp. [2], 0.25 µM; in the assay on Human rhinovirus sp. [4], 1.42 µM.

For `CCCCSc1cnc2c(c1)CCC(c1ccc(Cl)c(Cl)c1)O2` (stereo unspecified), the values for the IC50 in the assay with Human rhinovirus 1A, in the assay with Human rhinovirus sp. [2] and in the assay with Human rhinovirus sp. [4] were 2.83 µM, 1.39 µM and 6.3 µM, respectively.

`Clc1cnc2c(c1)CCC(c1ccc(Cl)c(Cl)c1)O2` (stereo unspecified): the IC50 came out at 0.06 µM with Human rhinovirus 1A, 0.03 µM in the assay with Human rhinovirus sp. [2] and 0.29 µM in the assay with Human rhinovirus sp. [4]. In addition, in the assay with HeLa [7], the CGI came out at 16 µM.

Take `Clc1ccc(C2CCc3cc(Br)cnc3O2)cc1` (stereo unspecified): the IC50 in the assay on Human rhinovirus 1A, with Human rhinovirus sp. [2] and in the assay on Human rhinovirus sp. [4] was 0.03 µM in each case.

In the case of `Clc1ccc(C2C=Cc3cc(Br)cnc3O2)cc1Cl` (stereo unspecified), the IC50 in the assay with Human rhinovirus 1A was 0.53 µM; in the assay with Human rhinovirus sp. [2] it was 0.06 µM; in the assay with Human rhinovirus sp. [4], 0.11 µM. Further, in the assay with HeLa [3], the CGI stood at 14 µM.

As for `Brc1cnc2c(c1)CCC(c1ccccc1)O2` (stereo unspecified), the values for the IC50 in the assay with Human rhinovirus 1A, in the assay on Human rhinovirus sp. [2] and with Human rhinovirus sp. [4] were 0.41 µM, 3.55 µM and 4.76 µM, respectively.

Take `CC1(c2ccc(Cl)c(Cl)c2)CCc2cc(Cl)cnc2O1` (stereo unspecified): the IC50 came to 1.09 µM in the assay with Human rhinovirus 1A, 0.4 µM in the assay with Human rhinovirus sp. [2] and 0.58 µM with Human rhinovirus sp. [4].
